Assay results taken from ChEMBL document CHEMBL2086326, “Biological activity evaluation and structure-activity relationships analysis of ferulic acid and caffeic acid derivatives for anticancer” (Bioorg Med Chem Lett, 2012).

Legend:
Type in all cases: functional, cell-based
A549 = test: Cytotoxicity against human A549 cells after 72 hrs by alamar blue assay; settings: A549, 72 h
Summary of the method: (§1)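 Cells seeded at 800–1000 per well (20–25 cells/µL) and left overnight to attach. Compounds were diluted serially from 10 mM DMSO stocks and tested at 8 final concentrations, 50 to 0.39 µM, in triplicate for 72 h. Vehicle control was 0.5% DMSO. Alamar blue was added to 10% final and fluorescence read after 4 h (ex 530, em 560 nm). Viability was expressed as percent of vehicle, and IC50 taken as 50% kill versus control.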

Calu-1 = test: Cytotoxicity against human Calu1 cells after 72 hrs by alamar blue assay; settings: Calu-1, 72 h; summary of the method: as §1
NCI-H1299 = test: Cytotoxicity against human NCI-H1299 cells after 72 hrs by alamar blue assay; settings: NCI-H1299, 72 h; summary of the method: as §1
NCI-H1792 = test: Cytotoxicity against human NCI-H1792 cells after 72 hrs by alamar blue assay; settings: NCI-H1792, 72 h; summary of the method: as §1
[1] = Cytotoxicity against human SKBR cells after 72 hrs by alamar blue assay; summary of the method: as §1
[2] = Cytotoxicity against human 292G cells after 72 hrs by alamar blue assay; summary of the method: as §1
HOP-62 = test: Cytotoxicity against human HOP62 cells after 72 hrs by alamar blue assay; settings: HOP-62, 72 h; summary of the method: as §1
LOX IMVI = test: Cytotoxicity against human LOXIMVI cells after 72 hrs by alamar blue assay; summary of the method: as §1
[3] = Cytotoxicity against human M4E cells after 72 hrs by alamar blue assay; summary of the method: as §1
HeLa = test: Cytotoxicity against human HeLa cells after 72 hrs by alamar blue assay; summary of the method: as §1
NCI-H157 = test: Cytotoxicity against human NCI-H157 cells after 72 hrs by alamar blue assay; settings: NCI-H157, 72 h; summary of the method: as §1
NCI-H460 = test: Cytotoxicity against human H460 cells after 72 hrs by alamar blue assay; settings: NCI-H460, 72 h; summary of the method: as §1
M14 = test: Cytotoxicity against human M14 cells after 72 hrs by alamar blue assay; settings: M14, 72 h; summary of the method: as §1
[4] = Cytotoxicity against human H266 cells after 72 hrs by alamar blue assay; settings: H266, 72 h; summary of the method: as §1

SMILES | IC50 (A549) | IC50 (Calu-1) | IC50 (NCI-H1299) | IC50 (NCI-H1792) | IC50 [1] | IC50 [2] | IC50 (HOP-62) | IC50 (LOX IMVI) | IC50 [3] | IC50 (HeLa) | IC50 (NCI-H157) | IC50 (NCI-H460) | IC50 (M14) | IC50 [4]
CC(C)OC(=O)/C=C/c1ccc(O)c(O)c1 | > 50 µM | > 50 µM | 30.8 µM | > 50 µM | 31.5 µM | > 50 µM | > 50 µM | > 50 µM | > 50 µM | 9.65 µM | 11 µM | 10.5 µM | > 50 µM | > 50 µM
COc1cc(/C=C/C(=O)OC(C)C)ccc1O | > 50 µM | > 50 µM | > 50 µM | > 50 µM | > 50 µM | > 50 µM | > 50 µM | > 50 µM | > 50 µM | 31.1 µM | > 50 µM | > 50 µM | > 50 µM | > 50 µM
CCCCOC(=O)/C=C/c1ccc(O)c(O)c1 [BUTYL CAFFEATE] | 3.51 µM | 11.7 µM | 5.81 µM | 5.75 µM | 2.17 µM | 6.46 µM | 5.59 µM | 9.54 µM | 8.66 µM | 0.59 µM | 2.62 µM | 5.62 µM | 11.1 µM | 11.3 µM
CCCOC(=O)/C=C/c1ccc(O)c(O)c1 | 4.39 µM | 17.7 µM | 5.85 µM | 22.1 µM | 3.87 µM | 7.58 µM | 7.81 µM | 7.5 µM | 12.4 µM | 1.51 µM | 7.16 µM | 7.01 µM | 13.5 µM | 34.4 µM
COc1cc(/C=C/C(=O)OC/C=C/CO[N+](=O)[O-])ccc1O | 5.95 µM | 2.48 µM | 2.34 µM | 4.86 µM | 6.53 µM | 21.9 µM | 5.13 µM | 2.36 µM | 9.38 µM | 1 µM | 4.29 µM | 4.98 µM | 3.89 µM | 9.79 µM
COc1cc(/C=C/C(=O)OCCCCCCO[N+](=O)[O-])ccc1O | 37.4 µM | > 50 µM | > 50 µM | 48.7 µM | 15.2 µM | > 50 µM | > 50 µM | > 50 µM | > 50 µM | 16.3 µM | 32.1 µM | > 50 µM | > 50 µM | > 50 µM
COC(=O)/C=C/c1ccc(O)c(OC)c1 | > 50 µM | > 50 µM | > 50 µM | > 50 µM | > 50 µM | > 50 µM | > 50 µM | > 50 µM | > 50 µM | 5.55 µM | > 50 µM | > 50 µM | > 50 µM | > 50 µM
O=C(/C=C/c1ccc(OCCCCCCO[N+](=O)[O-])c(O)c1)OCCCCCCO[N+](=O)[O-] | > 50 µM | > 50 µM | > 50 µM | > 50 µM | 39.7 µM | > 50 µM | > 50 µM | > 50 µM | > 50 µM | 1.35 µM | > 50 µM | > 50 µM | > 50 µM | > 50 µM
CC(C)COC(=O)/C=C/c1ccc(O)c(O)c1 | 13.6 µM | > 50 µM | 37.7 µM | > 50 µM | 16.2 µM | 37.5 µM | > 50 µM | > 50 µM | 36.8 µM | 4.7 µM | 8.55 µM | 16 µM | > 50 µM | > 50 µM
COc1cc(/C=C/C(=O)OCCCCOc2no[n+]([O-])c2S(=O)(=O)c2ccccc2)ccc1O | 0.4 µM | 0.41 µM | 0.42 µM | 0.42 µM | 0.42 µM | 1.93 µM | 0.41 µM | 0.44 µM | 0.84 µM | 0.46 µM | 0.42 µM | 0.45 µM | 0.4 µM | 0.4 µM
COc1cc(/C=C/C(=O)OCCCCCO[N+](=O)[O-])ccc1OCCCCCO[N+](=O)[O-] | > 50 µM | > 50 µM | > 50 µM | > 50 µM | > 50 µM | > 50 µM | > 50 µM | > 50 µM | > 50 µM | > 50 µM | > 50 µM | > 50 µM | > 50 µM | > 50 µM
